Reference: ChEMBL document CHEMBL1667760, “Synthesis and biological evaluation of 3,5-diaryl isoxazoline/isoxazole linked 2,3-dihydroquinazolinone hybrids as anticancer agents” (2011)
Calls of active or inactive are those of the source. The calls are words filed in the database; no cut-off is given here.

Tests used:
UO-31 = assay: Cytotoxicity against human UO31 cells after 48 hrs by sulforhodamine B assay; assay type: functional; conditions: UO-31, 48 h
Procedure, shortened: (§1)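 NCI 60-cell-line panel screen of human tumor lines: a one-dose pre-test, then the main test over a 5-log range (10^-4–10^-8 M). GI50, TGI and LC50 are reported as log molar concentrations for 50% net growth inhibition, total growth inhibition and 50% net cell death. Mean graph midpoints are also calculated.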

HL-60(TB) = assay: Cytotoxicity against human HL-60(TB) cells after 48 hrs by sulforhodamine B assay; assay type: functional; conditions: HL-60, 48 h
Procedure, shortened: (§2)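 Run by the NCI 60 human tumour cell line screen. A one-dose pre-test across sixty lines came first. The main test then used a 5-log dose range (10^-4–10^-8 M). Values derived per cell line were GI50 (log molar concentration for 50% net growth inhibition), TGI (total growth inhibition) and LC50 (50% net cell death).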

IGROV-1 = assay: Cytotoxicity against human IGROV1 cells after 48 hrs by sulforhodamine B assay; assay type: functional; conditions: IGROV-1, 48 h
Procedure, shortened: (§3)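 Run by the NCI 60-cell-line screen. A one-dose pre-test was done first, followed by the main test over a 5-log dose range (10^-4 to 10^-8 M). Results are reported as log molar GI50 (50% net growth inhibition), TGI (total growth inhibition) and LC50 (50% net cell death), with mean-graph midpoints across all lines.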

MCF7 [1] = assay: Cell cycle arrest in human MCF7 cells assessed as accumulation at G0 phase at 5 uM after 24 hrs using propidium iodide staining by flow cytometry relative to control; assay type: functional
Procedure, shortened: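 MCF-7 cells were seeded at 5×10^5 per 60 mm dish and grown 24 h. They were then exposed to 5 uM compound for a further 24 h, with untreated control cells alongside. Cells were trypsinised, fixed in ice-cold 70% ethanol (4 °C, 30 min), treated with 1 mg/ml RNase A (37 °C, 30 min) and stained with propidium iodide/citrate/Triton solution. DNA content was read by flow cytometry on 20,000 events.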

HCT-116 = assay: Cytotoxicity against human HCT116 cells after 48 hrs by sulforhodamine B assay; assay type: functional; conditions: HCT-116, 48 h; procedure, shortened: as §3
Malme-3M = assay: Cytotoxicity against human MALME-3M cells after 48 hrs by sulforhodamine B assay; assay type: functional; procedure, shortened: as §2
SK-MEL-2 = assay: Cytotoxicity against human SK-MEL-2 cells after 48 hrs by sulforhodamine B assay; assay type: functional; conditions: SK-MEL-2, 48 h; procedure, shortened: as §3
Tubulin (Homo sapiens) = Tubulin (Homo sapiens) (UniProt P68371+Q9H4B7+P0DPH7+P68366+Q13509+Q71U36+P04350+Q3ZCM7+P07437+P68363+Q9BQE3+Q6PEY2+Q13885+Q9BVA1+Q9BUF5); assay: Inhibition of tubulin polymerization in human MCF7 cells assessed as disrupted microtubule organization at 5 uM after 48 hrs by microscopic analysis; assay type: cell-based
Procedure, shortened: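 MCF-7 cells on coverslips incubated 48 h with or without compound. Fixed in 3% paraformaldehyde/0.02% glutaraldehyde, permeabilized in -20 °C methanol, blocked with 1% BSA. Stained with mouse monoclonal anti-tubulin and FITC secondary; confocal imaging to judge microtubule network integrity.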

MOLT-4 = assay: Cytotoxicity against human MOLT4 cells after 48 hrs by sulforhodamine B assay; assay type: functional; conditions: MOLT-4, 48 h; procedure, shortened: as §3
MCF7 [2] = assay: Reduction of cyclin B expression in human MCF7 cells at 5 uM after 24 hrs by Western blotting; assay type: functional, cell-based
Procedure, shortened: (§4)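 MCF-7 cells, kept in DMEM with 10% fetal calf serum at 37 °C under 5% CO2, treated 24 h. Lysis in ice-cold RIPA with protease inhibitors; Bradford quantitation; 30 µg protein per lane on 12% SDS-PAGE, then PVDF. Primary antibodies (1:500) at 4 °C overnight; HRP secondary (1:2000); chemiluminescence detection; β-actin loading control.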

MCF7 [3] = assay: Induction of apoptosis in human MCF7 cells assessed as increase of cleaved PARP level at 5 uM after 24 hrs by Western blotting; assay type: functional, cell-based; procedure, shortened: as §4
MDA-MB-231 = assay: Cytotoxicity against human MDA-MB-231 cells after 48 hrs by sulforhodamine B assay; assay type: functional; conditions: MDA-MB-231, 48 h; procedure, shortened: as §3
MCF7 [4] = assay: Reduction of cyclin A expression in human MCF7 cells at 5 uM after 24 hrs by Western blotting; assay type: functional, cell-based; procedure, shortened: as §4
MCF7 [5] = assay: Cytotoxicity against human MCF7 cells at 5 uM after 24 hrs by MTT assay
SNB-19 = assay: Cytotoxicity against human SNB19 cells after 48 hrs by sulforhodamine B assay; assay type: functional; conditions: SNB-19, 48 h; procedure, shortened: as §1
SF-539 = assay: Cytotoxicity against human SF539 cells after 48 hrs by sulforhodamine B assay; assay type: functional; conditions: SF-539, 48 h; procedure, shortened: as §3
HOP-62 = assay: Cytotoxicity against human HOP62 cells after 48 hrs by sulforhodamine B assay; assay type: functional; conditions: HOP-62, 48 h; procedure, shortened: as §3
NCI/ADR-RES = assay: Cytotoxicity against human NCI/ADR-RES cells after 48 hrs by sulforhodamine B assay; assay type: functional; procedure, shortened: as §3
TK-10 = assay: Cytotoxicity against human TK10 cells after 48 hrs by sulforhodamine B assay; assay type: functional; conditions: TK-10, 48 h; procedure, shortened: as §1
MCF7 [6] = assay: Cytotoxicity against human MCF7 cells after 48 hrs by sulforhodamine B assay; assay type: functional; conditions: MCF7, 48 h
Procedure, shortened: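 Cells were grown in RPMI 1640 with 10% FBS and 2 mM L-glutamine, plated at densities set by doubling time, and pre-incubated 24 h at 37 °C, 5% CO2. Drugs were tested at 0.1, 1, 10 and 100 µM in triplicate wells for 48 h continuous exposure. Cells were fixed with 10% TCA (final) and stained with 0.4% SRB. A540 was read against a 690 nm reference, and percent growth was calculated relative to control. Experiments were repeated three times.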

SK-MEL-5 = assay: Cytotoxicity against human SK-MEL-5 cells after 48 hrs by sulforhodamine B assay; assay type: functional; conditions: SK-MEL-5, 48 h; procedure, shortened: as §3
SK-MEL-28 = assay: Cytotoxicity against human SK-MEL-28 cells after 48 hrs by sulforhodamine B assay; assay type: functional; conditions: SK-MEL-28, 48 h; procedure, shortened: as §3
[7] = read-out: pLC50 (the source's name) (converted)

Question: With COc1cc(C2NC(=O)c3ccccc3N2)ccc1OCCCCCOc1c(OC)cc(C2=NOC(c3cc(OC)c(OC)c(OC)c3)C2)cc1OC (stereo not drawn) as the compound, how does the GI50 (UO-31) read?
Answer: 10.7 µM

Question: And the CC50 (UO-31; [7])?
Answer: > 100 µM

Question: And the TGI (UO-31; read-out: pTGI)?
Answer: > 100 µM

Question: What about the GI50 (HL-60(TB)) of the same compound?
Answer: 11.2 µM

Question: And the CC50 (HL-60(TB); [7])?
Answer: > 100 µM

Question: What about the TGI (HL-60(TB); read-out: pTGI) of the same compound?
Answer: > 100 µM

Question: What about the GI50 (IGROV-1) of the same compound?
Answer: 1.12 µM

Question: And the CC50 (IGROV-1; [7])?
Answer: > 100 µM

Question: And the TGI (IGROV-1; read-out: pTGI (converted))?
Answer: 50.1 µM

Question: And the Activity (MCF7 [1])?
Answer: 1.57%

Question: What about the GI50 (HCT-116) of the same compound?
Answer: 0.708 µM

Question: And the CC50 (HCT-116; [7])?
Answer: > 100 µM

Question: And the TGI (HCT-116; read-out: pTGI (converted))?
Answer: 40.7 µM

Question: And the CC50 (Malme-3M; [7])?
Answer: > 100 µM

Question: And the TGI (Malme-3M; read-out: pTGI)?
Answer: > 100 µM

Question: What about the GI50 (SK-MEL-2) of the same compound?
Answer: 35.5 µM

Question: And the CC50 (SK-MEL-2; [7])?
Answer: > 100 µM

Question: And the TGI (SK-MEL-2; read-out: pTGI)?
Answer: > 100 µM

Question: What about the inhibition (Tubulin (Homo sapiens)) of the same compound?
Answer: Active

Question: What about the GI50 (MOLT-4) of the same compound?
Answer: 0.479 µM

Question: And the CC50 (MOLT-4; [7])?
Answer: > 100 µM

Question: What about the TGI (MOLT-4; read-out: pTGI) of the same compound?
Answer: > 100 µM

Question: And the Activity (MCF7 [2])?
Answer: Active

Question: And the Activity (MCF7 [3])?
Answer: Active

Question: And the GI50 (MDA-MB-231)?
Answer: 14.8 µM

Question: What about the CC50 (MDA-MB-231; [7]) of the same compound?
Answer: > 100 µM

Question: What about the TGI (MDA-MB-231; read-out: pTGI) of the same compound?
Answer: > 100 µM

Question: What about the Activity (MCF7 [4]) of the same compound?
Answer: Active

Question: What about the Activity (MCF7 [5]) of the same compound?
Answer: Active

Question: And the GI50 (SNB-19)?
Answer: 16.6 µM

Question: What about the CC50 (SNB-19; [7]) of the same compound?
Answer: > 100 µM

Question: And the TGI (SNB-19; read-out: pTGI)?
Answer: > 100 µM

Question: What about the GI50 (SF-539) of the same compound?
Answer: 17.8 µM

Question: What about the CC50 (SF-539; [7]) of the same compound?
Answer: > 100 µM

Question: What about the TGI (SF-539; read-out: pTGI (converted)) of the same compound?
Answer: 89.1 µM

Question: And the GI50 (HOP-62)?
Answer: 19.1 µM

Question: What about the CC50 (HOP-62; [7]) of the same compound?
Answer: > 100 µM

Question: What about the TGI (HOP-62; read-out: pTGI (converted)) of the same compound?
Answer: 81.3 µM

Question: And the GI50 (NCI/ADR-RES)?
Answer: 15.1 µM

Question: What about the CC50 (NCI/ADR-RES; [7]) of the same compound?
Answer: > 100 µM

Question: And the TGI (NCI/ADR-RES; read-out: pTGI)?
Answer: > 100 µM

Question: What about the GI50 (TK-10) of the same compound?
Answer: > 100 µM

Question: And the CC50 (TK-10; [7])?
Answer: > 100 µM

Question: What about the TGI (TK-10; read-out: pTGI) of the same compound?
Answer: > 100 µM

Question: And the GI50 (MCF7 [6])?
Answer: 0.282 µM

Question: And the CC50 (MCF7 [6]; [7])?
Answer: > 100 µM

Question: And the TGI (MCF7 [6]; read-out: pTGI)?
Answer: > 100 µM

Question: And the GI50 (SK-MEL-5)?
Answer: 0.112 µM

Question: What about the CC50 (SK-MEL-5; [7]) of the same compound?
Answer: 0.933 µM

Question: And the TGI (SK-MEL-5; read-out: pTGI (converted))?
Answer: 0.324 µM

Question: And the GI50 (SK-MEL-28)?
Answer: 5.25 µM

Question: What about the CC50 (SK-MEL-28; [7]) of the same compound?
Answer: > 100 µM

Question: And the TGI (SK-MEL-28; read-out: pTGI)?
Answer: > 100 µM
